Calls of active or inactive are those of the source. The calls are words filed in the database; no cut-off is given here.
How the values were obtained:
Mus musculus [1] = assay: Antifibrotic activity against BLM-induced lung injury C57BL/6 mouse model assessed as reduction in accumulation of immune cells bronchoalveolar lavage at 80 mg/kg, po qd pretreated with compound for 1 hr followed by BLM treatment and measured on day 21 by trypan blue staining based hemocytometer analysis; type: functional, organism-based
Summary of the method: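 BLM model with aspiration, oral daily dosing in saline from 1 h pre-challenge, and day-21 endpoint. Lavage via tracheal cannula with 1 mL aliquots of ice-cold Ca/Mg-free phosphate medium, pH 7.4. Cells pelleted at 500×g, 5 min, 4 °C, then washed and resuspended. Counted by trypan blue exclusion on a hemocytometer.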

Mus musculus [2] = assay: Antifibrotic activity against BLM-induced lung injury C57BL/6 mouse model assessed as reduction in lung wet/dry ratio by measuring liquid accumulation at 80 mg/kg, po qd pretreated with compound for 1 hr followed by BLM treatment and measured on day 21; type: functional, organism-based; conditions: time 21.0 day
Summary of the method: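 At day 21 after BLM aspiration (compound given orally daily from 1 h pre-BLM), lungs harvested free of extraneous tissue and weighed wet. Dried 72 h at 100°C and reweighed. Water content = wet minus dry weight.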

Mus musculus [3] = assay: Antifibrotic activity against BLM-induced lung injury C57BL/6 mouse model assessed as decrease in MPO level at 80 mg/kg, po qd pretreated with compound for 1 hr followed by BLM treatment and measured on day 21 by colorimetric assay; type: functional, organism-based; conditions: time 21.0 day
Summary of the method: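 BLM 0.02U/50µl given by pharyngeal aspiration under isoflurane. Compound in 0.9% NaCl, or saline vehicle, by gavage 1 h before BLM, then daily. Mice killed day 21. Lung MPO measured with a colorimetric kit per the manufacturer. Unit = enzyme degrading 1 μM peroxide/min at 37°C, expressed as U/mg wet tissue.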

Mus musculus [4] = assay: Antifibrotic activity against BLM-induced lung injury C57BL/6 mouse model assessed as decrease in inflammatory interstitial infiltrate at 80 mg/kg, po qd pretreated with compound for 1 hr followed by BLM treatment and measured on day 21 by H and E staining based histological analysis; type: functional, organism-based; conditions: time 21.0 day
Summary of the method: (§1)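 BLM model: pharyngeal aspiration 0.02U/50µl; oral daily dosing in saline from 1 h pre-BLM; day 21 sacrifice. Lungs fixed 48 h in 10% buffered formalin at room temperature, paraffin-embedded, 4 µm sections. Stains: H&E for infiltrate, Masson's trichrome or Picrosirius Red for stromal fibres.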

Mus musculus [5] = assay: Antifibrotic activity against BLM-induced lung injury C57BL/6 mouse model assessed as reduction in collagen thickness at 80 mg/kg, po qd pretreated with compound for 1 hr followed by BLM treatment and measured on day 21 by Masson trichrome staining based analysis; type: functional, organism-based; conditions: time 21.0 day; summary of the method: as §1
Mus musculus [6] = assay: Antifibrotic activity against BLM-induced lung injury C57BL/6 mouse model assessed as reduction in collagen thickness at 80 mg/kg, po qd pretreated with compound for 1 hr followed by BLM treatment and measured on day 21 by picrosirius red staining method; type: functional, organism-based; conditions: time 21.0 day; summary of the method: as §1
Mus musculus [7] = assay: (§2) Antifibrotic activity against Pseudomonas aeruginosa-induced pulmonary fibrosis C57BL/6 mouse model assessed as reduction in accumulation of immune cells bronchoalveolar lavage at 80 mg/kg, os qd pretreated with compound for 1 hr followed by Pseudomonas aeruginosa instillation and measured after 7 days by trypan blue staining based hemocytometer analysis; type: functional, organism-based; conditions: time 7.0 day
Summary of the method: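 Day 7 after trans-tracheal Pseudomonas bead instillation, with oral 80 mg/kg daily dosing. Trachea cannulated, lungs washed once with 0.5 mL Dulbecco's PBS. Fluid spun, then total pelleted cells counted with trypan blue on a hemocytometer.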

Mus musculus [8] = assay: Antifibrotic activity against Pseudomonas aeruginosa-induced pulmonary fibrosis C57BL/6 mouse model assessed as reduction in MPO level at 80 mg/kg, os qd […] and measured after 7 days by spectrophotometric analysis; type: functional, organism-based; conditions: time 7.0 day, tested as the 2H-labelled form
Summary of the method: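 Pseudomonas bead model, 80 mg/kg oral daily for 7 days from 1 h post-instillation. Lungs homogenized in 0.5% HTAB/10 mM potassium phosphate pH 7 and spun 20,000×g, 30 min, 4 °C. Supernatant reacted with 0.1 mM H2O2 and 1.6 mM tetramethylbenzidine, A650 read. Unit = 1 µmol H2O2 degraded/min at 37 °C; per g wet tissue.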

Mus musculus [9] = assay: as §2, with “inflammatory interstitial infiltrate” for “accumulation of immune cells bronchoalveolar lavage”, “H and E” for “trypan blue”, “histological” for “hemocytometer”; type: functional, organism-based; conditions: time 7.0 day
Summary of the method: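 Pseudomonas bead lung model, day 7, with oral 80 mg/kg daily treatment. Biopsies fixed in 10% formaldehyde in PBS at room temperature and stained with H&E. Five random fields per sample at ×100 scored for severity by a blinded observer.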

Mus musculus [10] = assay: (§3) Antifibrotic activity against Pseudomonas aeruginosa-induced pulmonary fibrosis C57BL/6 mouse model assessed as effect on collagen deposition at 80 mg/kg, os qd pretreated with compound for 1 hr followed by Pseudomonas aeruginosa instillation and measured after 7 days by Masson trichrome staining based analysis; type: functional, organism-based; conditions: time 7.0 day, tested as the 2H-labelled form
Mus musculus [11] = assay: Antifibrotic activity against Pseudomonas aeruginosa-induced pulmonary fibrosis C57BL/6 mouse model assessed as effect on nitrotyrosine expression at 80 mg/kg, os qd […] and measured after 7 days by immunohistochemistry analysis; type: functional, organism-based; conditions: time 7.0 day, tested as the 2H-labelled form
Summary of the method: (§4)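 Mucoid P. aeruginosa NH57388A in agar beads, ~1×10^6 CFU per mouse, given trans-tracheally under isoflurane. Compound 80 mg/kg orally daily from 1 h post-instillation for 7 days, n=10. Lung sections 8 µm from formaldehyde-fixed paraffin blocks. Anti-nitrotyrosine or anti-PAR 1:500 overnight, avidin-biotin peroxidase detection. Densitometry of positive pixels; mean ± S.E.M.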

Mus musculus [12] = assay: Antifibrotic activity against Pseudomonas aeruginosa-induced pulmonary fibrosis C57BL/6 mouse model assessed as effect on poly(ADP-ribose) polymerase level at 80 mg/kg, os qd […] and measured after 7 days by immunohistochemistry analysis; type: functional, organism-based; conditions: time 7.0 day, tested as the 2H-labelled form; summary of the method: as §4
Mus musculus [13] = assay: Inhibition of Pseudomonas aeruginosa-induced apoptosis in C57BL/6 mouse at 80 mg/kg, os qd pretreated with compound for 1 hr followed by Pseudomonas aeruginosa instillation and measured after 7 days by TUNEL assay; type: functional, organism-based; conditions: time 7.0 day, tested as the 2H-labelled form
Summary of the method: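 Lung sections from the day-7 Pseudomonas model (oral 80 mg/kg daily) treated with 15 µg/ml proteinase K for 15 min at RT, then 3% H2O2 for 5 min. TdT with biotinylated dUTP applied, 37 °C 90 min. HRP-conjugated antibody 30 min, then DAB. TUNEL-positive cells quantified.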

Mus musculus [14] = assay: as §3, with “decrease in lung inflammation” for “effect on collagen deposition”, “immunohistochemistry” for “Masson trichrome staining based”; type: functional, organism-based; conditions: time 7.0 day
[15] = Drug metabolism in mouse plasma assessed as 7-theophylline acetic acid formation by measuring fold increase measured at 30 mins; type: ADME, cell-free; conditions: 0.5 h
Summary of the method: (§5)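 Plasma from mice dosed 20 mg/Kg i.v. or 80 mg/Kg by oral gavage, sampled sublingually under isoflurane pre-dose to 24 h (n=3), K3EDTA. Caffeine internal standard, trichloroacetic acid precipitation. Kinetex C18 UHPLC-MS, positive full-scan/PRM. Metabolites quantified against calibration curves.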

[16] = Drug metabolism in mouse plasma assessed as Etophylline formation measured upto 4 hrs; type: ADME, cell-free; summary of the method: as §5
[17] = Drug metabolism in mouse plasma assessed as Theophylline formation measured upto 4 hrs; type: ADME, cell-free; summary of the method: as §5
[18] = Drug metabolism in mouse plasma assessed as dm-doxophylline formation measured upto 4 hrs; type: ADME, cell-free; summary of the method: as §5
[19] = Drug metabolism in mouse plasma assessed as 7-((1,3-dioxol-2-yl)methyl)-1,3-dimethyl-1H-purine-2,6(3H,7H)-dione formation measured upto 6 hrs; type: ADME, cell-free

**Q.** For `Cn1c(=O)c2c(ncn2CC2OCCO2)n(C)c1=O`, which Activity (Mus musculus [1]) is on record?
**A.** The Activity was “Active”.

**Q.** And the Activity (Mus musculus [1]; tested as the 2H-labelled form)?
**A.** The Activity was “Active”.

**Q.** And the Activity (Mus musculus [2])?
**A.** Its Activity is “Active”.

**Q.** What about the Activity (Mus musculus [2]; tested as the 2H-labelled form) of the same compound?
**A.** Its Activity is “Active”.

**Q.** What about the Activity (Mus musculus [3]) of the same compound?
**A.** Its Activity is “Active”.

**Q.** And the Activity (Mus musculus [3]; tested as the 2H-labelled form)?
**A.** Its Activity is “Active”.

**Q.** And the Activity (Mus musculus [4])?
**A.** Its Activity is “Active”.

**Q.** And the Activity (Mus musculus [4]; tested as the 2H-labelled form)?
**A.** Its Activity is “Active”.

**Q.** What about the Activity (Mus musculus [5]) of the same compound?
**A.** Its Activity is “Active”.

**Q.** What about the Activity (Mus musculus [5]; tested as the 2H-labelled form) of the same compound?
**A.** The Activity was “Active”.

**Q.** What about the Activity (Mus musculus [6]) of the same compound?
**A.** Its Activity is “Active”.

**Q.** What about the Activity (Mus musculus [6]; tested as the 2H-labelled form) of the same compound?
**A.** The Activity was “Active”.

**Q.** And the Activity (Mus musculus [7])?
**A.** Its Activity is “Active”.

**Q.** And the Activity (Mus musculus [7]; tested as the 2H-labelled form)?
**A.** Its Activity is “Active”.

**Q.** And the Activity (Mus musculus [8])?
**A.** The Activity was “Active”.

**Q.** What about the Activity (Mus musculus [9]) of the same compound?
**A.** The Activity was “Active”.

**Q.** And the Activity (Mus musculus [9]; tested as the 2H-labelled form)?
**A.** The Activity was “Active”.

**Q.** And the Activity (Mus musculus [10])?
**A.** The Activity was “Active”.

**Q.** What about the Activity (Mus musculus [11]) of the same compound?
**A.** Its Activity is “Active”.

**Q.** What about the Activity (Mus musculus [12]) of the same compound?
**A.** Its Activity is “Active”.

**Q.** And the inhibition (Mus musculus [13])?
**A.** Its inhibition is “Active”.

**Q.** And the Activity (Mus musculus [14])?
**A.** Its Activity is “Active”.

**Q.** What about the Activity (Mus musculus [14]; tested as the 2H-labelled form) of the same compound?
**A.** The Activity was “Active”.

**Q.** For `[2H]C1([2H])OC(Cn2cnc3c2c(=O)n(C)c(=O)n3C)OC1([2H])[2H]`, which “fold change (FC)” value [15] is on record?
**A.** Its value is 3.

**Q.** And the Drug metabolism [16]?
**A.** The Drug metabolism was “Metabolite_Notdetected”.

**Q.** What about the Drug metabolism [17] of the same compound?
**A.** Its Drug metabolism is “Metabolite_Detected”.

**Q.** And the Drug metabolism [18]?
**A.** Its Drug metabolism is “Metabolite_Detected”.

**Q.** What about the Drug metabolism [19] of the same compound?
**A.** Its Drug metabolism is “Metabolite_Notdetected”.

Source: ChEMBL document CHEMBL5126619, “An Unexpected Deuterium-Induced Metabolic Switch in Doxophylline” (ACS Med Chem Lett, 2022)
